The values that follow come from PubChem BioAssay.

SMILES strings stand for the structures. Calls of active or inactive are those of the source. Unless noted, no stated cut-off is given here; in the data, active means inhibition above about 30%; inactive means the rest.

Assay [1] in a line: SK-BR-3 cell growth inhibitors, pilot screen, 24 h, human (AID 572;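 active means viability at or below 10% of carrier control in both of two separate runs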;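 further: compound exposure lasted between 18 and 24 h rather than exactly 24 h; 100% = carrier-treated control wells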). The conditions noted are these: SK-BR-3 viability, CellTiter-Glo luminescence, at 10 µM, stronger effect = lower value.
Assay [2] is described as follows: HUVEC growth inhibition – cell-based, human, primary screen (AID 575;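 active means viability at or below 30% in both replicate assays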;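 further: 100% = median of untreated cell wells with 0.1% DMSO on each plate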). The following applies: HUVEC proliferation, CellTiter-Glo luminescence, 72 h; at 10 µM; stronger effect = lower value. The procedure, abridged:
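Test system: primary human umbilical vein endothelial cells; medium: endothelial basal medium with 2% FBS plus growth supplements; dosing: 10 µM compound only; times: 72 h treatment at 37 °C; signal: CTG luminescence; read-out: % viability relative to median vehicle-well signal on each plate; control set: vehicle and MePR control wells; plate: 384-well, collagen-coated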
In general terms: Cellular ATP, detected with luciferase, serves as a proxy for viable cell number.

Assay [3] is described as follows: growth inhibitors of H69AR lung tumor, primary screen, human, duplicate replicates (AID 580;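 active means viability at or under a set limit in both replicates, limit being median viability minus 3 SD, cut at about 48% in these data, passing the limit was not always enough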;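 further: 100% = mean luminescence of untreated wells and 0% = no signal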). The conditions noted are these: H69AR lung tumor cells viability, ATP luminescence, 72 h; at 10 µM; stronger effect = lower value.
Assay [4] is described as follows: reversal of MRP1-mediated doxorubicin resistance, pilot screen, H69AR cells, doxorubicin co-treatment (AID 601;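 active means viability loss from added drug above about 55%, and viability with drug at most 40%, in both replicates, limit read from the data, passing the limit was not always enough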). The following applies: CellTiter-Glo, 72 h, at 10 µM; for differential viability (reversal): stronger effect = higher value.
Assay [5] in a line: 384-well plate pilot, post-Golgi transport modulator project, inhibition of yeast transport mutant growth (AID 636; in the data active means inhibition above about 31%). The following applies: absorbance 615 nm, about 18 h, stronger effect = higher value.
Assay [6] in a line: growth suppression of yeast trafficking mutant, preliminary HTS, modulators of trafficking downstream of Golgi apparatus project, 1536-format plate, OD 615 nm (AID 637). The following applies: yeast transport mutant growth, absorbance 615 nm, 18 h; stronger effect = higher value.
Setting [7] is: H69AR cells + 2 uM doxorubicin, measured here: viability with 2 uM doxorubicin, stronger effect = lower value.
Where [8] appears, read: H69AR cells, compound alone cytotoxicity.

As for `CC(=O)N1CCc2cc(S(=O)(=O)NCCC(=O)NC3CCCc4ccccc43)ccc21` (stereo not drawn), the viability (as a rule, a read-out of living cells in per cent, often relative to untreated cells) in assay [1] was 113% (inactive); in assay [2], 112% (inactive); in assay [3] it was 88.9% (inactive); in assay [4] (setting [7]) it was 90%; in assay [4] (setting [8]) it was 88.9%. Besides, the differential viability (reversal) in assay [4] (H69AR cells + 2 uM doxorubicin) was -1.16% (inactive). In addition, the inhibition (as a rule, the change of the read-out against control, counted positive when it falls) was -4% (inactive) in assay [5] and -3.27% (inactive) in assay [6].
As for `COc1cc2cc(C(c3nnnn3C3CCCC3)N(C)C3CCCCC3)c(=O)[nH]c2cc1OC` (stereo not drawn), the viability was 81% (inactive) in assay [1]; 85.2% (inactive) in assay [2]; 81.9% (inactive) in assay [3]; 86.2% in assay [4] (setting [7]); 81.9% in assay [4] (setting [8]). In assay [4] (H69AR cells + 2 uM doxorubicin), the differential viability (reversal) is -4.31% (inactive). Also, the inhibition in assay [5] was -1.3% (inactive); in assay [6] it was -2.13% (inactive).
`Cc1ccc(-c2nc3cc(NC(=O)C(C)C)ccc3o2)cc1C`: the viability in assay [1] was 80% (inactive); in assay [2], 51.8% (inactive); in assay [3], 72.9% (inactive); in assay [4] (setting [7]) it was 69.9%; in assay [4] (setting [8]) it was 72.9%. In addition, in assay [4] (H69AR cells + 2 uM doxorubicin), the differential viability (reversal) is 2.97% (inactive). In addition, the inhibition was -4.66% (inactive) in assay [5] and -8.55% (inactive) in assay [6].
On to `C=COCCNC(=O)Nc1ccc(Cl)c(Cl)c1`, for which the viability in assay [1] is 91% (inactive); in assay [2] it was 101% (inactive); in assay [3], 91.1% (inactive); in assay [4] (setting [7]) it was 94.1%; in assay [4] (setting [8]), 91.1%. For the same compound, the differential viability (reversal) in assay [4] (H69AR cells + 2 uM doxorubicin) is -3.01% (inactive). The results for the inhibition in assay [5] and in assay [6] were 2.16% (inactive) and -1.09% (inactive), respectively.
Consider `Fc1cccc(Cl)c1Cn1nnc2c(NCc3ccccn3)ncnc21`, for which the viability in assay [1] was 76% (inactive); in assay [2], 92.9% (inactive); in assay [3] it was 105% (inactive); in assay [4] (setting [7]) it was 91.1%; in assay [4] (setting [8]) it was 105%. Also, the differential viability (reversal) in assay [4] (H69AR cells + 2 uM doxorubicin) is 14.2% (inactive). The values for the inhibition in assay [5] and in assay [6] were -4.66% (inactive) and -4.84% (inactive), respectively.
Regarding `O=C(NCCCN1CCCC1=O)c1cccnc1`, the viability was 135% (inactive) in assay [1]; 113% (inactive) in assay [2]; 89.2% (inactive) in assay [3]; 88.7% in assay [4] (setting [7]); 89.2% in assay [4] (setting [8]). Moreover, the differential viability (reversal) in assay [4] (H69AR cells + 2 uM doxorubicin) is 0.48% (inactive). Moreover, the inhibition in assay [5] was -4.25% (inactive); in assay [6] it was 3.09% (inactive).
Turning to `CCOC(=O)C(C#N)C(c1cccnc1)c1c(C)[nH][nH]c1=O` (stereo not drawn), the viability is 77% (inactive) in assay [1]; 107% (inactive) in assay [2]; 105% (inactive) in assay [3]; 95.7% in assay [4] (setting [7]); 105% in assay [4] (setting [8]). Moreover, the differential viability (reversal) in assay [4] (H69AR cells + 2 uM doxorubicin) was 9.4% (inactive). Also, the inhibition was -7.43% (inactive) in assay [5] and 4% (inactive) in assay [6].
Turning to `CCN(C(=O)c1ccnc(C(C)(C)C)c1)c1ccccc1`, the viability in assay [1] was 88% (inactive); in assay [2], 94.4% (inactive); in assay [3] it was 79.2% (inactive); in assay [4] (setting [7]) it was 83.3%; in assay [4] (setting [8]), 79.2%. In addition, the differential viability (reversal) in assay [4] (H69AR cells + 2 uM doxorubicin) was -4.02% (inactive). The inhibition in assay [5] is -6.85% (inactive); in assay [6], 2% (inactive).
For `Cc1nnc2c3ccccc3c(-c3ccccc3)nn12`, the viability was 88% (inactive) in assay [1]; 100% (inactive) in assay [2]; 68.1% (inactive) in assay [3]; 25.3% in assay [4] (setting [7]); 68.1% in assay [4] (setting [8]). In assay [4] (H69AR cells + 2 uM doxorubicin), the differential viability (reversal) was 42.8% (inactive). For the same compound, the inhibition in assay [5] is -6.49% (inactive); in assay [6] it was 3.27% (inactive).
`Cc1cc(=O)n2[nH]c(-c3ccc(Cl)cc3)cc2n1`: the viability in assay [1] was 108% (inactive); in assay [2] it was 75.8% (inactive); in assay [3] it was 99.2% (inactive); in assay [4] (setting [7]) it was 90.7%; in assay [4] (setting [8]), 99.2%. Besides, the differential viability (reversal) in assay [4] (H69AR cells + 2 uM doxorubicin) was 8.53% (inactive). Besides, the inhibition in assay [5] is -4.66% (inactive); in assay [6] it was 5.45% (inactive).
Take `CCn1nnnc1SCC(=O)Nc1nc(-c2cccs2)cs1`: the viability in assay [1] is 110% (inactive); in assay [2], 83.8% (inactive); in assay [3] it was 86.5% (inactive); in assay [4] (setting [7]), 68.3%; in assay [4] (setting [8]) it was 86.5%. Besides, the differential viability (reversal) in assay [4] (H69AR cells + 2 uM doxorubicin) is 18.2% (inactive). The inhibition was -11% (inactive) in assay [5] and 3.87% (inactive) in assay [6].
On to `COc1cc(CC(=O)Oc2ccc3c(c2)OCO3)cc(OC)c1OC`, for which the viability is 98% (inactive) in assay [1]; 104% (inactive) in assay [2]; 84.8% (inactive) in assay [3]; 84.2% in assay [4] (setting [7]); 84.8% in assay [4] (setting [8]). Besides, in assay [4] (H69AR cells + 2 uM doxorubicin), the differential viability (reversal) was 0.695% (inactive). Also, the inhibition in assay [5] is -2.93% (inactive); in assay [6] it was 2.91% (inactive).
Take `COc1ccc(CN(C(=O)CN2C(=O)COc3ccccc32)C2CCCC2)c(OC)c1`: the viability was 110% (inactive) in assay [1]; 87.4% (inactive) in assay [2]; 92.5% (inactive) in assay [3]; 87.9% in assay [4] (setting [7]); 92.5% in assay [4] (setting [8]). The differential viability (reversal) in assay [4] (H69AR cells + 2 uM doxorubicin) was 4.62% (inactive). Besides, the inhibition is -4.52% (inactive) in assay [5] and -0.18% (inactive) in assay [6].
Take `CCCNC(=O)C1CN(S(=O)(=O)c2ccccc2)CCN1S(=O)(=O)c1ccccc1` (stereo not drawn): the viability in assay [1] is 103% (inactive); in assay [2] it was 108% (inactive); in assay [3] it was 99.2% (inactive); in assay [4] (setting [7]), 89.4%; in assay [4] (setting [8]), 99.2%. Also, the differential viability (reversal) in assay [4] (H69AR cells + 2 uM doxorubicin) is 9.82% (inactive). The inhibition is 4.42% (inactive) in assay [5] and 3.77% (inactive) in assay [6].
Take `O=C(CSc1nc2ccccc2o1)N1CCN(C(=O)c2ccco2)CC1`: the viability was 117% (inactive) in assay [1]; 102% (inactive) in assay [2]; 94.5% (inactive) in assay [3]; 93.3% in assay [4] (setting [7]); 94.5% in assay [4] (setting [8]). Also, the differential viability (reversal) in assay [4] (H69AR cells + 2 uM doxorubicin) was 1.25% (inactive). The values for the inhibition in assay [5] and in assay [6] were -6.67% (inactive) and -1.45% (inactive), respectively.
Consider `O=S(=O)(NCc1ccc(Cl)cc1)c1cnc[nH]1`, for which the viability in assay [1] is 103% (inactive); in assay [2], 98.1% (inactive); in assay [3] it was 106% (inactive); in assay [4] (setting [7]), 82.7%; in assay [4] (setting [8]), 106%. Further, the differential viability (reversal) in assay [4] (H69AR cells + 2 uM doxorubicin) was 23.5% (inactive). The inhibition was -6.36% (inactive) in assay [5] and -4.59% (inactive) in assay [6].
